Only some compounds are listed: those with a hit (about 4.2% of all), similar ones and a draw of the others.
KCC2 mod: modulates chloride dependent transport by human KCC2; Q9H2X9; AID 1456; 190,000 tested, 2.2% active; KCC2 cells, thallium flux FluoZin-2 fluorescence; B-score of Tl+ flux slope (higher = more flux/activation; lower = inhibition) at 10 µM;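 active = thallium flux slope and its plate-corrected score both differing from the plate sample mean at a set confidence after two filtering rounds, in either direction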;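 also: slope of fluorescence scaled to starting intensity during 10 to 20 s after thallium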
Insulin prom up: MIN6 insulin promoter up-regulation. MIN6 insulin promoter-GFP reporter, high-content imaging; stronger effect = higher value. z-score at 5 µM. 190,000 tested, 0.3% active. AID 1625;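 active = z-score above 3 at 5 µM with at least 500 cells counted in the well; inconclusive = wells under 500 cells, flagged as cytotoxic or low count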
SKKanGAS inh: SKKanGAS growth inhibition | AID 1662 | S. pyogenes SKKanGAS, kanamycin growth, BacTiter-Glo, 6 h | 300,000 tested, 1.3% active | inhibition, % at 7.5 µM;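 active = mean replicate score, as percent of positive control median, at least 50; inconclusive = mean below 50 but one replicate at or above 50; inactive = mean and every replicate below 50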;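 also: strain carries kanamycin resistance gene driven by streptokinase promoter and grows in 40 µg/ml kanamycin; loss of luminescence reflects streptokinase promoter inhibition or plain growth inhibition; 0% = median of DMSO wells and 100% = positive control at its reference dose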
Autophagy HCS: modulators of autophagy | MEF GFP-LC3 puncta imaging; test concentration mostly 10 µM | calls only at 10 µM (by protocol) | 190,000 tested, 0.98% active;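 active = percentage of spot-positive cells more than 3 SD above its plate mean, without a fluorescence outlier flag or 80% toxicity; inconclusive = no clear call, values can overlap the other calls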;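 also: spot-positive cell cutoff set from DMSO-treated cells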
WT yeast gro inh: growth inhibition of WT yeast, mitochondrial fusion screen; mitochondrial fusion phenotypic screen, WT strain; 190,000 tested, 2.1% active; inhibition, % at 10 µM; in the data active = inhibition above about 58%; tested in S. cerevisiae
Rad51 HR inh: blocks human Rad51 in homologous recombination; 200,000 tested, 0.085% active; inhibition, % at 10 µM; Q06609; hRad51 DNA strand exchange, fluorescence dequenching;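 active = inhibition above 40% at the single screening dose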;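 also: 0% = DMSO control wells and 100% = blanks with heterologous ssDNA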
Target sequence (Q06609 whole entry, looked up): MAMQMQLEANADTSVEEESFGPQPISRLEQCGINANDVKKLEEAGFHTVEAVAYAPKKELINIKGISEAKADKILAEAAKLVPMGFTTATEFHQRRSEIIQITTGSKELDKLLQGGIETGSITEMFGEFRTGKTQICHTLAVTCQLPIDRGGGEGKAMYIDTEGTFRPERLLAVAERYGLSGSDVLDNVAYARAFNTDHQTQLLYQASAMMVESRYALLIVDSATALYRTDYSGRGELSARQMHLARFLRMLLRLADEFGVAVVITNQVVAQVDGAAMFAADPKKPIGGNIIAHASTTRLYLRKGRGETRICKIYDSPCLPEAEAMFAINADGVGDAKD
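Test system: preformed human Rad51 ssDNA filaments; also added: Donor/quencher-labelled 47-bp dsDNA substrate; doses: 10 µM final, single point; times: 37 °C 15-min filament assembly, 30-min compound preincubation, 15-min exchange; detection: FRET fluorescence dequenching, excitation 485 nm, emission 520 nm; read-out basis: Fluorescence-based percent inhibition, control- and blank-normalised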
Starred values were filed as active, the others as inactive; i = inactive; ? = inconclusive; . = no result given; + = active, no number.

SMILES	KCC2 mod	Insulin prom up	SKKanGAS inh	Autophagy HCS	WT yeast gro inh	Rad51 HR inh
Cc1ccc(C(=O)c2oc3ccccc3c2NC(=O)c2cc(-c3ccccc3O)n[nH]2)cc1	0.69	0.08	17	+	25	.
CC1(C)Cc2c(sc3c2C2=NCCN2C=N3)CO1	7*	0.26	0	i	.	-9
Cc1cccc(C)c1NC(=S)N1CC(C)OC(C)C1 (centres undefined)	0.31	-1	9	.	.	3
O=[N+]([O-])c1ccc(N/N=C/c2sc(N3CCOCC3)nc2-c2ccccc2)c(S(=O)(=O)Nc2ccccc2Cl)c1	-1.4	.	.	+	24	.
Cc1ccc(S(=O)(=O)Nc2ccc(=O)n(Cc3ccc(Cl)c(Cl)c3)c2)cc1	0.54	3.3*	13	i	20	-5
Cc1ccc(NC(=S)NCc2ccc(F)cc2)c(C)c1	.	.	2	.	.	.
CN(CC(=O)Nc1ccc(Cl)c(Cl)c1)C1CCCCC1	.	.	0	.	.	.
Cc1cccc(NC(=O)c2nc[nH]c2C(=O)N[C@@H](Cc2ccccc2)C(=O)OC(C)(C)C)c1	0.061	-1.1	98*	.	.	-7
COc1cc2c(cc1NC(=O)c1cccc(F)c1)CCCC2	1.3	-0.02	-2	i	38	.
COC(=O)c1ccccc1NC(=O)Cn1c(-c2nonc2N)nc2ccccc21	.	-0.28	4	+	11	.
O=c1c(O)c(-c2cccs2)oc2ccccc12	i	-0.25	76*	i	11	-316
COc1cccc(N/C(N)=N/c2nc(CSc3ccccn3)cc(=O)[nH]2)c1	-0.31	0.07	0	+	-10	1
Fc1ccc(NC(=S)Nc2ccccc2N2CCOCC2)cc1Cl	-0.3	-1.1	-2	i	61*	-2
COc1cc(CN2CCC(CCC(=O)NC3CC3)CC2)cc(Cl)c1OC	.	.	0	.	.	.
CC1CCN(S(=O)(=O)c2ccc(N/N=C(/C#N)C(N)=O)cc2)CC1	.	0.47	-22	i	78*	8
O=C(N/N=C/c1ccc(-c2cccc([N+](=O)[O-])c2)o1)c1ccc([N+](=O)[O-])cc1	1.9	-0.59	3	i	26	-6
COc1cccc(NC(=O)[C@H](C)NC(=O)C2CCN(S(=O)(=O)c3ccc(C)cc3)CC2)c1	-0.18	-0.13	1	.	.	-5
CCc1nnc(NS(=O)(=O)c2ccc(N=Cc3c(C)[nH]n(-c4ccc(Cl)cc4)c3=O)cc2)s1	-0.65	0.63	14	i	30	.
COC(=O)c1cc(NC(=O)c2c(Cl)cnn2C)cc(C(=O)OC)c1	0.32	0.04	-2	i	13	-3
O=C(c1ccc([N+](=O)[O-])cc1)N(Cc1ccc(Br)cc1)N1C(=O)CCCC1=O	.	0.98	0	+	22	-1
N#Cc1c(Cc2cccc3ccccc23)nn(CCO)c1N	.	.	-1	.	.	-2
S=C(CN1CCCC1=S)NCCc1ccccc1	0.85	-0.07	4	.	.	.
CN(C)c1ccc(N=Nc2ccccc2C(=O)OCC(=O)NCC2CCCCC2)cc1	-0.31	0.72	14	i	64*	13
CC12CCC(C(=O)Nc3c(Cl)cccc3Cl)(C(Br)C1=O)C2(C)C (centres undefined)	0.58	-0.06	3	i	-11	.
CNC(=O)C1CC(=O)N/C(=N/N=C(\C)c2cccs2)S1 (centres undefined)	0.48	3.7*	-8	i	-2	2
SMILES	KCC2 mod	Insulin prom up	SKKanGAS inh	Autophagy HCS	WT yeast gro inh	Rad51 HR inh
CC(C)NCc1cc(Br)ccc1OCc1ccccc1	0.85	-0.85	7	i	0	5
CC(C)COC(=O)c1cccc2c1-c1ccccc1/C2=N\O	0.33	.	74*	i	62*	.
O=C(CCc1nc2ccccc2c(=O)[nH]1)NCc1ccco1	0.56	1	11	+	3	10
O=C(CSc1nc2sc3c(c2c(=O)n1Cc1ccco1)CCC3)N1CCc2ccccc21	-0.7	.	.	i	.	.
Cc1ccc(C)c(C(=O)OCC(=O)Nc2ccc(N3CCOCC3)cc2)c1	.	-0.31	-3	i	-6	28
NNc1nc2ccc(F)cc2s1	-0.0014	-0.1	3	i	65*	4

Screening data (PubChem BioAssay)
